Reference: ChEMBL document CHEMBL1806414, “Synthesis and anticonvulsant activity of 7-phenyl-6,7-dihydro-[1,2,4]triazolo[1,5-a]pyrimidin-5(4H)-ones and their derivatives” (Eur J Med Chem, 2011)
Active and inactive are the calls of the source. No cut-off for these calls is given here.

What was measured:
Mus musculus [1] = assay: Anticonvulsant activity in Kunming mouse assessed as inhibition of thiosemicarbazide-induced tonic seizures at 30 mg/kg, ip after 2.5 hrs; assay type: functional; design: scale not given: the % may be the effect or the level left; details: route intraperitoneal
Outline: (§1)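 Thiosemicarbazide, 50 mg/kg i.p., was given 0.5 h after compound or DMSO to KunMing mice, 10 per group. Mice were caged individually and observed for 2.5 h for clonic and tonic seizures and deaths.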

Mus musculus [2] = assay: Neurotoxicity in Kunming mouse at 100 mg/kg, ip after 0.5 hrs; assay type: toxicity, organism-based; design: dose 100 mg/kg, route intraperitoneal; details: in vivo
Outline: (§2)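 Rotarod neurotoxicity in KunMing mice (18–22 g) trained on a 3.2 cm diameter rod at 10 rpm. Compounds in DMSO were given i.p. at 30, 100 and 300 mg/kg, three mice per dose, and tested at 0.5 h and 4 h after dosing.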

Mus musculus [3] = assay: Anticonvulsant activity against maximal electric shock-induced seizures in ip dosed Kunming mouse assessed as median effective dose; assay type: functional
Outline: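 Phase-II MES test in KunMing mice (18–22 g), DMSO vehicle, corneal electrode stimulus 0.2 s. Groups of 10 mice got a range of i.p. doses until at least three points fell within 10–90% seizure protection, giving the median effective dose. Endpoint is abolition of tonic hind-leg extension.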

Mus musculus [4] = assay: Anticonvulsant activity in Kunming mouse assessed as protection against maximal electric shock-induced seizures at 30 mg/kg, ip measured after 0.5 hrs; assay type: functional, organism-based; design: dose 30 mg/kg
Outline: (§3)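 KunMing mice (18–22 g), compounds dissolved in DMSO, given i.p. at 30, 100 and 300 mg/kg, three mice per dose. Current applied through corneal electrodes for 0.2 s at 0.5 h and 4 h after dosing. Protection is abolition of tonic hind-leg extension, scored as protected/tested.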

Mus musculus [5] = assay: Neurotoxicity in Kunming mouse at 100 mg/kg, ip after 4 hrs; assay type: toxicity, organism-based; design: dose 100 mg/kg, route intraperitoneal; details: in vivo; outline: as §2
Mus musculus [6] = assay: Anticonvulsant activity in Kunming mouse assessed as inhibition of 3-mercaptopropionic acid-induced tonic seizures at 30 mg/kg, ip after 0.5 hrs; assay type: functional; design: scale not given: the % may be the effect or the level left; details: route intraperitoneal
Outline: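 Kunming mice (18–22 g, 10/group) received test compound i.p. in DMSO; 0.5 h later 3-mercaptopropionic acid, 60 mg/kg in saline, was given s.c. Mice were scored for clonic seizures, tonic seizures (hind-leg extension) and deaths.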

Mus musculus [7] = assay: Anticonvulsant activity in Kunming mouse assessed as inhibition of bicuculline-induced tonic seizures at 30 mg/kg, ip after 0.5 hrs; assay type: functional; design: scale not given: the % may be the effect or the level left; details: route intraperitoneal
Outline: (§4)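 Kunming mice (18–22 g, 10/group) received test compound i.p. in DMSO; 0.5 h later bicuculline, 5.4 mg/kg, was given s.c. within 15–45 min of preparation. Mice were isolated and observed for at least 0.5 h for clonic seizures, tonic seizures and lethality.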

Mus musculus [8] = assay: Neurotoxicity in Kunming mouse at 300 mg/kg, ip after 4 hrs; assay type: toxicity, organism-based; design: dose 300 mg/kg, route intraperitoneal; details: in vivo; outline: as §2
Mus musculus [9] = assay: Anticonvulsant activity in Kunming mouse assessed as inhibition of bicuculline-induced clonic seizures at 30 mg/kg, ip after 0.5 hrs; assay type: functional; design: scale not given: the % may be the effect or the level left; details: route intraperitoneal
Outline: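 Bicuculline, 5.4 mg/kg s.c. and used within 15–45 min of preparation, was given 0.5 h after i.p. compound or DMSO to KunMing mice, 10 per group. Mice were isolated and observed for at least 0.5 h for clonic seizures, tonic seizures and lethality.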

Mus musculus [10] = assay: Anticonvulsant activity in Kunming mouse assessed as inhibition of isoniazid-induced tonic seizures at 50 mg/kg, ip after 1 hrs; assay type: functional; design: scale not given: the % may be the effect or the level left; details: route intraperitoneal
Outline: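 Isoniazid given at 250 mg/kg, a dose convulsing all controls, to KunMing mice pretreated i.p. with compound or DMSO. Mice were caged individually and observed for 1 h, counting clonic seizures, tonic seizures and deaths.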

Mus musculus [11] = assay: Anticonvulsant activity in Kunming mouse assessed as inhibition of isoniazid-induced clonic seizures at 50 mg/kg, ip after 1 hrs; assay type: functional; design: scale not given: the % may be the effect or the level left; details: route intraperitoneal
Mus musculus [12] = assay: Anticonvulsant activity in Kunming mouse assessed as inhibition of 3-mercaptopropionic acid-induced clonic seizures at 30 mg/kg, ip after 0.5 hrs; assay type: functional; design: scale not given: the % may be the effect or the level left; details: route intraperitoneal
Outline: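 3-Mercaptopropionic acid, 60 mg/kg in saline, was injected s.c. 0.5 h after i.p. compound or DMSO in KunMing mice, 10 per group. Clonic and tonic seizures and deaths were scored.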

[13] = Neurotoxicity in ip dosed Kunming mouse by rotarod test; assay type: toxicity, organism-based; details: in vivo
Outline: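 Phase-II rotarod test in KunMing mice trained on a 3.2 cm rod at 10 rpm, DMSO vehicle. Groups of 10 mice got graded i.p. doses until at least three points fell within 10–90% minimal neurotoxicity, giving the median toxic dose.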

Mus musculus [14] = assay: Anticonvulsant activity in Kunming mouse assessed as protection against maximal electric shock-induced seizures at 30 mg/kg, ip measured after 4 hrs; assay type: functional, organism-based; design: dose 30 mg/kg; outline: as §3
Mus musculus [15] = species on record: Mus musculus; assay: Protective index, ratio of TD50 for neurotoxicity in Kunming mouse to ED50 for inhibition of MES-induced seizures in Kunming mouse; assay type: functional
Mus musculus [16] = assay: Anticonvulsant activity in Kunming mouse assessed as protection against maximal electric shock-induced seizures at 300 mg/kg, ip measured after 0.5 hrs; assay type: functional, organism-based; design: dose 300 mg/kg; outline: as §3
Mus musculus [17] = assay: Anticonvulsant activity in Kunming mouse assessed as protection against maximal electric shock-induced seizures at 100 mg/kg, ip measured after 0.5 hrs; assay type: functional, organism-based; design: dose 100 mg/kg; outline: as §3
Mus musculus [18] = assay: Anticonvulsant activity in Kunming mouse assessed as inhibition of bicuculline-induced death at 30 mg/kg, ip after 0.5 hrs; assay type: functional; design: scale not given: the % may be the effect or the level left; details: route intraperitoneal; outline: as §4
Mus musculus [19] = assay: Neurotoxicity in Kunming mouse at 300 mg/kg, ip after 0.5 hrs; assay type: toxicity, organism-based; design: dose 300 mg/kg, route intraperitoneal; details: in vivo; outline: as §2
Mus musculus [20] = assay: Anticonvulsant activity in Kunming mouse assessed as inhibition of subcutaneous pentylenetetrazol-induced tonic seizures at 50 mg/kg, ip after 0.5 hrs; assay type: functional; design: scale not given: the % may be the effect or the level left
Mus musculus [21] = assay: Anticonvulsant activity in Kunming mouse assessed as inhibition of isoniazid-induced death at 50 mg/kg, ip after 1 hrs; assay type: functional; design: scale not given: the % may be the effect or the level left; details: route intraperitoneal
Mus musculus [22] = assay: Anticonvulsant activity in Kunming mouse assessed as protection against maximal electric shock-induced seizures at 100 mg/kg, ip measured after 4 hrs; assay type: functional, organism-based; design: dose 100 mg/kg; outline: as §3
Mus musculus [23] = assay: Anticonvulsant activity in Kunming mouse assessed as inhibition of subcutaneous pentylenetetrazol-induced clonic seizures at 50 mg/kg, ip after 0.5 hrs; assay type: functional; design: scale not given: the % may be the effect or the level left
Outline: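 Compound or vehicle (DMSO) given i.p. to KunMing mice, 10 per group, before the pentylenetetrazol challenge. Mice were held in individual cages and observed for 0.5 h. Clonic seizures, tonic seizures (hind-leg extension) and deaths were counted.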

Mus musculus [24] = assay: Anticonvulsant activity in Kunming mouse assessed as inhibition of thiosemicarbazide-induced clonic seizures at 30 mg/kg, ip after 2.5 hrs; assay type: functional; design: scale not given: the % may be the effect or the level left; details: route intraperitoneal; outline: as §1
Mus musculus [25] = assay: Anticonvulsant activity in Kunming mouse assessed as protection against maximal electric shock-induced seizures at 300 mg/kg, ip measured after 4 hrs; assay type: functional, organism-based; design: dose 300 mg/kg; outline: as §3

SMILES	Activity (Mus musculus [1]) [%]	ED50 (Mus musculus [3]) [mg/kg]	Activity (Mus musculus [6]) [%]	Activity (Mus musculus [7]) [%]	Activity (Mus musculus [9]) [%]	Activity (Mus musculus [10]) [%]	Activity (Mus musculus [11]) [%]	Activity (Mus musculus [12]) [%]	Ratio TD50/ED50 (Mus musculus [15])	Activity (Mus musculus [18]) [%]	Activity (Mus musculus [20]) [%]	Activity (Mus musculus [23]) [%]	Activity (Mus musculus [24]) [%]	also measured
O=C1CC(c2ccccc2Br)n2ncnc2N1 (stereo not drawn)	0	19.7	0	10	100	0	100	100	34.8	50	0	0	100	Activity (Mus musculus [2]): Non-toxic; Activity (Mus musculus [4]): Active; Activity (Mus musculus [5]): Non-toxic; Activity (Mus musculus [8]): Non-toxic; TD50 [13]: 685 mg/kg; Activity (Mus musculus [14]): inactive; Activity (Mus musculus [16]): Active; Activity (Mus musculus [17]): Active; Activity (Mus musculus [19]): Non-toxic; Activity (Mus musculus [21]): 30%; Activity (Mus musculus [22]): inactive; Activity (Mus musculus [25]): inactive
NC(=O)N1c2ccccc2C=Cc2ccccc21 [CARBAMAZEPINE]	0	11.8	0	0	100	0	50	100	6.4	20	0	100	100	
